In ChEMBL document CHEMBL1629627, “CTX-M expression and selection of ertapenem resistance in Klebsiella pneumoniae and Escherichia coli” (Antimicrob Agents Chemother, 2009):
Calls of active or inactive are those of the source. The calls are words filed in the database; no cut-off is given here.

Legend:
Type in all cases: functional, organism-based
Escherichia coli [1] = assay: Antibacterial activity against Escherichia coli Wi expressing CTX-M15
Klebsiella pneumoniae [2] = assay: Reduction of OmpK36 expression in Klebsiella pneumoniae M expressing CTX-M3 at 4 times MIC concentration by RT-PCR analysis
Method in brief: (§1)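 K. pneumoniae M strains, with or without CTX-M, were selected for 18 h at 37°C on Trypticase soy agar with ertapenem at four times the MIC. ompK35 (222-bp amplicon) and ompK36 (202-bp amplicon) transcripts were measured by real-time RT-PCR before and after selection; a 193-bp 16S rRNA amplicon was also amplified. Copy numbers were derived from the slopes of calibration curves made with serially diluted cDNA from in vitro RNA standards.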

Klebsiella pneumoniae [3] = assay: Reduction of OmpK36 expression in Klebsiella pneumoniae M expressing CTX-M9 at 4 times MIC concentration by RT-PCR analysis; method in brief: as §1
Klebsiella pneumoniae [4] = assay: Reduction of OmpK36 expression in wild type Klebsiella pneumoniae M at 4 times MIC concentration by RT-PCR analysis; method in brief: as §1
Klebsiella pneumoniae [5] = assay: Antibacterial activity against Klebsiella pneumoniae M expressing CTX-M3
Klebsiella pneumoniae [6] = assay: Reduction of OmpK35 expression in Klebsiella pneumoniae M expressing CTX-M3 at 4 times MIC concentration by RT-PCR analysis; method in brief: as §1
Klebsiella pneumoniae [7] = assay: Reduction of OmpK35 expression in Klebsiella pneumoniae M expressing CTX-M15 at 4 times MIC concentration by RT-PCR analysis; method in brief: as §1
Klebsiella pneumoniae [8] = assay: Reduction of OmpK36 expression in Klebsiella pneumoniae M expressing CTX-M9 at 4 times MIC concentration by SDS-PAGE analysis
Escherichia coli [9] = assay: Reduction of OmpF expression in Escherichia coli Wi expressing CTX-M9 at 4 times MIC concentration by RT-PCR analysis
Method in brief: (§2)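 Ertapenem-decreased-susceptibility mutants of E. coli Wi transformants were selected overnight (18 h, 37°C) on Trypticase soy agar containing ertapenem at fourfold the MIC. omp gene transcripts were quantified by real-time RT-PCR in isolates before and after selection. Calibration curves came from serially diluted cDNA of in vitro-obtained RNA standards for each gene, and copy numbers were compared using the curve slopes.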

Escherichia coli [10] = assay: Reduction of OmpF expression in Escherichia coli Wi expressing CTX-M3 at 4 times MIC concentration by RT-PCR analysis; method in brief: as §2
Escherichia coli [11] = assay: Reduction of OmpC expression in Escherichia coli Wi expressing CTX-M2 at 4 times MIC concentration by SDS-PAGE analysis
Klebsiella pneumoniae [12] = assay: Reduction of OmpK36 expression in Klebsiella pneumoniae M expressing CTX-M15 at 4 times MIC concentration by RT-PCR analysis; method in brief: as §1
Escherichia coli [13] = assay: Reduction of OmpC expression in Escherichia coli Wi expressing CTX-M9 at 4 times MIC concentration by SDS-PAGE analysis
Escherichia coli [14] = assay: Antibacterial activity against Escherichia coli Wi expressing CTX-M3
Klebsiella pneumoniae [15] = assay: Reduction of OmpK36 expression in wild type Klebsiella pneumoniae M at 4 times MIC concentration by SDS-PAGE analysis
Klebsiella pneumoniae [16] = assay: Reduction of OmpK36 expression in Klebsiella pneumoniae M expressing CTX-M2 at 4 times MIC concentration by RT-PCR analysis; method in brief: as §1
Klebsiella pneumoniae [17] = assay: Reduction of OmpK36 expression in Klebsiella pneumoniae M expressing CTX-M15 at 4 times MIC concentration by SDS-PAGE analysis
Escherichia coli [18] = assay: Reduction of OmpC expression in Escherichia coli Wi expressing CTX-M3 at 4 times MIC concentration by SDS-PAGE analysis
Klebsiella pneumoniae [19] = assay: Reduction of OmpK35 expression in Klebsiella pneumoniae M expressing CTX-M2 at 4 times MIC concentration by RT-PCR analysis; method in brief: as §1
Escherichia coli [20] = assay: Reduction of OmpF expression in Escherichia coli Wi expressing CTX-M2 at 4 times MIC concentration by RT-PCR analysis; method in brief: as §2
Klebsiella pneumoniae [21] = assay: Reduction of OmpK36 expression in Klebsiella pneumoniae M expressing CTX-M2 at 4 times MIC concentration by SDS-PAGE analysis
Klebsiella pneumoniae [22] = assay: Reduction of OmpK35 expression in Klebsiella pneumoniae M expressing CTX-M9 at 4 times MIC concentration by RT-PCR analysis; method in brief: as §1
Klebsiella pneumoniae [23] = assay: Antibacterial activity against Klebsiella pneumoniae M expressing CTX-M9
Escherichia coli [24] = assay: Reduction of OmpC expression in Escherichia coli Wi expressing CTX-M2 at 4 times MIC concentration by RT-PCR analysis; method in brief: as §2
Escherichia coli [25] = assay: Reduction of OmpC expression in Escherichia coli Wi expressing CTX-M15 at 4 times MIC concentration by SDS-PAGE analysis
Klebsiella pneumoniae [26] = assay: Antibacterial activity against Klebsiella pneumoniae M expressing CTX-M2
Escherichia coli [27] = assay: Antibacterial activity against Escherichia coli Wi expressing CTX-M2
Escherichia coli [28] = assay: Reduction of OmpF expression in Escherichia coli Wi expressing CTX-M15 at 4 times MIC concentration by RT-PCR analysis; method in brief: as §2
Escherichia coli [29] = assay: Reduction of OmpC expression in Escherichia coli Wi expressing CTX-M3 at 4 times MIC concentration by RT-PCR analysis; method in brief: as §2
Escherichia coli [30] = assay: Reduction of OmpC expression in Escherichia coli Wi expressing CTX-M15 at 4 times MIC concentration by RT-PCR analysis; method in brief: as §2
Klebsiella pneumoniae [31] = assay: Reduction of OmpK36 expression in Klebsiella pneumoniae M expressing CTX-M3 at 4 times MIC concentration by SDS-PAGE analysis
Escherichia coli [32] = assay: Antibacterial activity against Escherichia coli Wi expressing CTX-M9
Escherichia coli [33] = assay: Reduction of OmpC expression in Escherichia coli Wi expressing CTX-M9 at 4 times MIC concentration by RT-PCR analysis; method in brief: as §2
Klebsiella pneumoniae [34] = assay: Antibacterial activity against Klebsiella pneumoniae M expressing CTX-M15

Q: Which results are given for `C[C@@H](O)[C@H]1C(=O)N2C(C(=O)O)=C(S[C@@H]3CN[C@H](C(=O)Nc4cccc(C(=O)O)c4)C3)[C@H](C)[C@H]12`?
A: Activity (Escherichia coli [1]): inactive; Activity (Klebsiella pneumoniae [2]): Active; Activity (Klebsiella pneumoniae [3]): Active; Activity (Klebsiella pneumoniae [4]): Active; Activity (Klebsiella pneumoniae [5]): inactive; Activity (Klebsiella pneumoniae [6]): Active; Activity (Klebsiella pneumoniae [7]): Active; Activity (Klebsiella pneumoniae [8]): Active; Activity (Escherichia coli [9]): Active; Activity (Escherichia coli [10]): Active; Activity (Escherichia coli [11]): Active; Activity (Klebsiella pneumoniae [12]): Active; Activity (Escherichia coli [13]): Active; Activity (Escherichia coli [14]): inactive; Activity (Klebsiella pneumoniae [15]): Active; Activity (Klebsiella pneumoniae [16]): Active; Activity (Klebsiella pneumoniae [17]): Active; Activity (Escherichia coli [18]): Active; Activity (Klebsiella pneumoniae [19]): Active; Activity (Escherichia coli [20]): Active; Activity (Klebsiella pneumoniae [21]): Active; Activity (Klebsiella pneumoniae [22]): Active; Activity (Klebsiella pneumoniae [23]): inactive; Activity (Escherichia coli [24]): Active; Activity (Escherichia coli [25]): Active; Activity (Klebsiella pneumoniae [26]): inactive; Activity (Escherichia coli [27]): inactive; Activity (Escherichia coli [28]): Active; Activity (Escherichia coli [29]): Active; Activity (Escherichia coli [30]): Active; Activity (Klebsiella pneumoniae [31]): Active; Activity (Escherichia coli [32]): inactive; Activity (Escherichia coli [33]): Active; Activity (Klebsiella pneumoniae [34]): inactive
